Assays:
[1] = tested on: CHO; assay: Cytotoxicity against CHO cells by MTT assay; type: cell-based; settings: Cricetulus griseus
Summary of the method: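 MTT colorimetric growth/survival assay. Samples from 2 mg/mL stocks in 10% methanol or 10% DMSO, suspensions allowed, stored at -20 °C; 10-fold serial dilutions in complete medium, six concentrations. Emetine reference from 100 µg/mL down to 0.001 µg/mL. Triplicate, one occasion; IC50 by nonlinear dose-response curve fitting.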

[2] = tested on: Plasmodium falciparum; assay: Antiplasmodial activity after 48 hrs against chloroquine-sensitive Plasmodium falciparum D10 infected human erythrocytes by LDH reporter assay; type: functional, organism-based; settings: D10, 48 h
Summary of the method: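 Asexual erythrocytic P. falciparum D10 (CQ-sensitive) kept in continuous culture (modified Trager–Jensen); growth read by parasite lactate dehydrogenase assay (modified Makler). Samples from 2 mg/mL stocks in 10% DMSO, sonicated, suspensions allowed; tested from 100 µg/mL in 2-fold serial dilutions in complete medium, 10 concentrations down to 0.2 µg/mL. Chloroquine reference from 100 ng/mL. Duplicate, one occasion; IC50 from full dose-response.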

[3] = tested on: CHO; assay: Cytotoxicity against CHO cells at 100 ug/mL by MTT assay; type: cell-based, Cricetulus griseus; settings: chinese hamster
[4] = Selectivity index, ratio of IC50 for CHO cells to IC50 for chloroquine-sensitive Plasmodium falciparum D10; type: toxicity, cell-based; settings: hamster, read-out: Ratio IC50

IC50 [2] [µM]	IC90 [2] [µM]	SMILES	IC50 [1] [µM]	Activity [3]	selectivity ratio [4]
–	–	CC[C@H]1CN2CCc3cc(OC)c(OC)cc3[C@@H]2C[C@@H]1C[C@H]1NCCc2cc(OC)c(OC)cc21 [EMETINE]	0.108	–	–
129	–	CCCN1COC[C@@H](Oc2ccccc2)[C@H]1c1ccc(C)cc1 (relative stereo)	–	–	–
–	0.067	CCN(CC)CCCC(C)Nc1ccnc2cc(Cl)ccc12 (centres undefined) [CHLOROQUINE]	–	–	–
16.8	118	Fc1ccccc1[C@@H]1[C@H](Oc2ccccc2)COCN1Cc1ccccc1 (relative stereo)	–	Non-toxic	–
42.6	–	COc1cccc([C@@H]2[C@H](OC)COCN2C2CCCCC2)c1 (relative stereo)	–	–	–
15.3	70.8	Cc1ccc([C@H](NCC(C)C)[C@H](CO)OCc2ccccc2)cc1 (relative stereo)	144	–	9.4
175	–	COc1cccc([C@@H](NC2CCCCC2)[C@H](CO)OC)c1 (relative stereo)	–	–	–
66.3	–	CC(C)N1COC[C@@H](OCc2ccccc2)[C@H]1c1ccccc1 (relative stereo)	–	–	–
10.5	43.1	OC[C@H](OCc1ccccc1)[C@@H](NCc1ccccc1)c1ccccc1Br (relative stereo)	–	Non-toxic	–
87.1	–	CCCN1COC[C@@H](Oc2ccccc2)[C@H]1c1ccc(OC)cc1	–	–	–
30.3	–	Cc1ccc([C@@H]2[C@H](OCc3ccccc3)COCN2CC(C)C)cc1 (relative stereo)	–	–	–
45.9	165	CC(C)N[C@@H](c1ccccc1)[C@H](CO)OCc1ccccc1 (relative stereo)	–	–	–
16.4	47.8	CCCN[C@@H](c1ccc(OC)cc1)[C@H](CO)Oc1ccccc1	145	–	8.8
121	–	CO[C@@H]1COCN(C(C)(C)C)[C@@H]1c1ccc(C)cc1 (relative stereo)	–	–	–
6.36	12.5	OC[C@H](OCc1ccccc1)[C@H](Nc1ccccc1)c1ccc(Cl)cc1 (relative stereo)	–	Non-toxic	–
84.9	–	CCCN1COC[C@@H](Oc2ccccc2)[C@H]1c1ccccc1 (relative stereo)	–	–	–
25.1	223	OC[C@H](Oc1ccccc1)[C@@H](NCc1ccccc1)c1ccccc1F (relative stereo)	–	–	–
13.7	252	CCCN[C@@H](c1ccc(C)cc1)[C@H](CO)Oc1ccccc1	326	–	23.8
25.2	102	CCCN[C@@H](c1cccc(OC)c1)[C@H](CO)Oc1ccccc1	–	–	–
14.1	38.6	Brc1ccccc1[C@@H]1[C@H](OCc2ccccc2)COCN1Cc1ccccc1 (relative stereo)	–	Non-toxic	–
82	–	Cc1ccc([C@@H]([C@H](CO)OCc2ccccc2)N(C)CC(C)C)cc1 (relative stereo)	–	–	–
19.4	138	Clc1ccc([C@@H]2[C@H](OCc3ccccc3)COCN2c2ccccc2)cc1 (relative stereo)	–	–	–
85.2	–	CCCN[C@@H](c1ccccc1)[C@H](CO)Oc1ccccc1	–	–	–
